Experimental data: ChEMBL document CHEMBL2040781, “Design, synthesis, and biological evaluation of chromone-based p38 MAP kinase inhibitors” (J Med Chem, 2011)
Calls of active or inactive are those of the source. No cut-off for these calls is given here.

Columns and labels:
[1] = target: Cyclin-dependent kinase 7/ cyclin H (Homo sapiens) (UniProt P51946+P50613); experiment: Inhibition of human CDK7/cyclinH/MAT1 assessed as remaining activity at 0.8 uM after 40 mins by scintillation counting; type: protein-complex assay
[2] = target: T1, Mitogen-activated protein kinase 14 (Homo sapiens, UniProt Q16539); experiment: Inhibition of p38alpha MAPK after 40 mins by scintillation counting
T1 sequence (Q16539 whole entry): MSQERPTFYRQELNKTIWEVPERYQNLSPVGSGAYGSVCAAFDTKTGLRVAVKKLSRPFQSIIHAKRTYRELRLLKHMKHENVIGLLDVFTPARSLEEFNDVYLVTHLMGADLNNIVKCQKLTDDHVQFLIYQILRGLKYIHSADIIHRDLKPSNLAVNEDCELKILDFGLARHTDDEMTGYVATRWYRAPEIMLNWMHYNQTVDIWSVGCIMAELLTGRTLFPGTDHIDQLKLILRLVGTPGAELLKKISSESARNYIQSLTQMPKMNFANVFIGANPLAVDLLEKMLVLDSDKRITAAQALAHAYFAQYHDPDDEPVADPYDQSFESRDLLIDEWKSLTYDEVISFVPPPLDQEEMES

[3] = target: T1, Mitogen-activated protein kinase 14; experiment: Inhibition of human SAPK2a assessed as remaining activity at 0.8 uM after 40 mins by scintillation counting
[4] = target: Dual specificity mitogen-activated protein kinase kinase 1 (Homo sapiens) (UniProt Q02750); experiment: Inhibition of human MEK1 assessed as remaining activity at 0.8 uM after 40 mins by scintillation counting
Sequence of Dual specificity mitogen-activated protein kinase kinase 1 (Homo sapiens) (Q02750 whole entry): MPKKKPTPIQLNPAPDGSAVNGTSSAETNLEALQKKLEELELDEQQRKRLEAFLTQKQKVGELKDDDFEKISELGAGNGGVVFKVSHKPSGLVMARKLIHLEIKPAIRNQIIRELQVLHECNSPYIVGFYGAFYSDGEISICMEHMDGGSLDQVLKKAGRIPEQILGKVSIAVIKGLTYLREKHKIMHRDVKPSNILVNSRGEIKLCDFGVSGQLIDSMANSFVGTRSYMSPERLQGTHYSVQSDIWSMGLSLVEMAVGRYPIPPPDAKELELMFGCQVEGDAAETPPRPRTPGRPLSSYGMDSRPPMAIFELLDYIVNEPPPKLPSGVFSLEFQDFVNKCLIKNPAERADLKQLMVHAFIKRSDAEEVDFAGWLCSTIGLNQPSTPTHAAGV

[5] = target: Ribosomal protein S6 kinase alpha-4 (Homo sapiens) (UniProt O75676); experiment: Inhibition of human MSK2 assessed as remaining activity at 0.8 uM after 40 mins by scintillation counting
[6] = target: Ribosomal protein S6 kinase alpha-1 (Homo sapiens) (UniProt Q15418); experiment: Inhibition of human Rsk1 assessed as remaining activity at 0.8 uM after 40 mins by scintillation counting
[7] = target: MAP kinase-activated protein kinase 2 (Homo sapiens) (UniProt P49137); experiment: Inhibition of human MAPKAP-K2 assessed as remaining activity at 0.8 uM after 40 mins by scintillation counting
[8] = target: Rho-associated protein kinase 1 (Homo sapiens) (UniProt Q13464); experiment: Inhibition of human ROCK-I assessed as remaining activity at 0.8 uM after 40 mins by scintillation counting
[9] = target: Mitogen-activated protein kinase 9 (Homo sapiens) (UniProt P45984); experiment: Inhibition of human JNK2alpha2 assessed as remaining activity at 0.8 uM after 40 mins by scintillation counting
[10] = target: cGMP-dependent protein kinase 1 (Homo sapiens) (UniProt Q13976); experiment: Inhibition of human PKG1alpha assessed as remaining activity at 0.8 uM after 40 mins by scintillation counting
[11] = target: Dual specificity mitogen-activated protein kinase kinase 3 (Homo sapiens) (UniProt P46734); experiment: Inhibition of anisomycin-induced MKK3 phosphorylation in human MCF7 cells at 1 to 10 uM after 30 mins by SDS PAGE analysis; type: cell-based
[12] = target: Mitogen-activated protein kinase kinase kinase 7 (TAK1) (Homo sapiens) (UniProt O43318); experiment: Inhibition of human TAK1 assessed as remaining activity at 0.8 uM after 40 mins by scintillation counting
[13] = target: Tyrosine-protein kinase receptor TYRO3 (Homo sapiens) (UniProt Q06418); experiment: Inhibition of human Rse assessed as remaining activity at 0.8 uM after 40 mins by scintillation counting
[14] = target: Interleukin-1 receptor-associated kinase 4 (Homo sapiens) (UniProt Q9NWZ3); experiment: Inhibition of human IRAK4 assessed as remaining activity at 0.8 uM after 40 mins by scintillation counting
Sequence of Interleukin-1 receptor-associated kinase 4 (Homo sapiens) (Q9NWZ3 whole entry): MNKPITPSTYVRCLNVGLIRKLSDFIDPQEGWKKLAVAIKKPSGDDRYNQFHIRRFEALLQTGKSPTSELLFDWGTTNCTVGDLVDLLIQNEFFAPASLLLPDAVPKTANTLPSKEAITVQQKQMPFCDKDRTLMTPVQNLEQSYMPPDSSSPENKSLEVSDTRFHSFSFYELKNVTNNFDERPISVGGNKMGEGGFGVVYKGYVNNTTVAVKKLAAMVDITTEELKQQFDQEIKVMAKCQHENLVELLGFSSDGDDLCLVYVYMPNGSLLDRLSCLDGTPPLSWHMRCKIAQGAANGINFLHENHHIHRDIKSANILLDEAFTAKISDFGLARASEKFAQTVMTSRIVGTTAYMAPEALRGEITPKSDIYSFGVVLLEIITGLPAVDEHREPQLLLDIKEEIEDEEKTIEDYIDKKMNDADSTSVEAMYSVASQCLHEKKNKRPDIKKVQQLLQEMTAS

[15] = target: RAF proto-oncogene serine/threonine-protein kinase (Homo sapiens) (UniProt P04049); experiment: Inhibition of human RAF assessed as remaining activity at 0.8 uM after 40 mins by scintillation counting
[16] = target: Ephrin type-B receptor 4 (Homo sapiens) (UniProt P54760); experiment: Inhibition of human EphB4 assessed as remaining activity at 0.8 uM after 40 mins by scintillation counting
[17] = target: MAP kinase-activated protein kinase 5 (Homo sapiens) (UniProt Q8IW41); experiment: Inhibition of human PRAK assessed as remaining activity at 0.8 uM after 40 mins by scintillation counting
Sequence of MAP kinase-activated protein kinase 5 (Homo sapiens) (Q8IW41 whole entry): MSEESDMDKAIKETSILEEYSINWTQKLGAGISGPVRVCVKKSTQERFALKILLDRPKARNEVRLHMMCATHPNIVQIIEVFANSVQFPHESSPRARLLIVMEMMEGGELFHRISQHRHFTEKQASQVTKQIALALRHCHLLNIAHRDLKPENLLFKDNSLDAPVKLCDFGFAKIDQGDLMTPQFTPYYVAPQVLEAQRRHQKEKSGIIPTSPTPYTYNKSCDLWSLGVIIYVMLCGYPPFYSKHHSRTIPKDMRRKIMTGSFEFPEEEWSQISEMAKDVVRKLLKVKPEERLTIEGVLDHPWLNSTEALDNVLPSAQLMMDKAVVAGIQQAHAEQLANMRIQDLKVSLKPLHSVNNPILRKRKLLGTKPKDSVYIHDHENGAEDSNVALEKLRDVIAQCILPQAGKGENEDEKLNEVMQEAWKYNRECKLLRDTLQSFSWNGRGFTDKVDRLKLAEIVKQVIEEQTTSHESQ

[18] = target: Ephrin type-A receptor 5 (Homo sapiens) (UniProt P54756); experiment: Inhibition of human EphA5 assessed as remaining activity at 0.8 uM after 40 mins by scintillation counting
[19] = target: Casein kinase I isoform gamma-1 (Homo sapiens) (UniProt Q9HCP0); experiment: Inhibition of human CK1gamma1 assessed as remaining activity at 0.8 uM after 40 mins by scintillation counting
[20] = target: SRSF protein kinase 1 (Homo sapiens) (UniProt Q96SB4); experiment: Inhibition of human SRPK1 assessed as remaining activity at 0.8 uM after 40 mins by scintillation counting
[21] = target: Casein kinase II subunit alpha' (Homo sapiens) (UniProt P19784); experiment: Inhibition of human CK2alpha2 assessed as remaining activity at 0.8 uM after 40 mins by scintillation counting
[22] = target: Inhibitor of nuclear factor kappa-B kinase subunit alpha (Homo sapiens) (UniProt O15111); experiment: Inhibition of human IKKalpha assessed as remaining activity at 0.8 uM after 40 mins by scintillation counting
Sequence of Inhibitor of nuclear factor kappa-B kinase subunit alpha (Homo sapiens) (O15111 whole entry): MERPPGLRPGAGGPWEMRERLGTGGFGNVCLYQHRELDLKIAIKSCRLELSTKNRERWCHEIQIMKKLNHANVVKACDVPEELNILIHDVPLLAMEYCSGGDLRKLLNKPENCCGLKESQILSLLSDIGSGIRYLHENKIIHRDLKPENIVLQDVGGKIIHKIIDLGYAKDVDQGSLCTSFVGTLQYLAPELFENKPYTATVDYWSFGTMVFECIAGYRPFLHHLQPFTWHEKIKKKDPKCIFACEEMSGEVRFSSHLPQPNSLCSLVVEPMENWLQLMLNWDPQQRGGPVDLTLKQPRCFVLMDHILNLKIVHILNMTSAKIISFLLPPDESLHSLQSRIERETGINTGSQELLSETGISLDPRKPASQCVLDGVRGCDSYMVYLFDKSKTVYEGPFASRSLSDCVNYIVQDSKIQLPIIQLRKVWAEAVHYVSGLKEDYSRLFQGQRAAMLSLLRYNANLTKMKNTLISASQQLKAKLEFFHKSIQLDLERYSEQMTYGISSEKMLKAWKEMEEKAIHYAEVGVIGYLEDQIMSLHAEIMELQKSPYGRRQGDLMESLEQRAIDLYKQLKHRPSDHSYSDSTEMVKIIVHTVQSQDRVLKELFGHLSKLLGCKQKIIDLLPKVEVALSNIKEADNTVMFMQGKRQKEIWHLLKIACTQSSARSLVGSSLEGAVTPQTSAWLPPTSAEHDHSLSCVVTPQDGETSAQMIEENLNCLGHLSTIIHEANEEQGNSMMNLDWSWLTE

[23] = target: T1, Mitogen-activated protein kinase 14; experiment: Inhibition of anisomycin-induced p38alpha MAPK signalling in human MCF7 cells assessed as inhibition of HSP27 activation at 10 uM after 30 mins by SDS PAGE analysis; type: cell-based
Summary of the method: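 MCF-7 cells were preincubated with the compound at the indicated doses for 30 min, then stimulated with 10 μg/mL anisomycin for another 30 min. Total cell lysates were resolved by SDS-PAGE and immunoblotted with antibodies against phosphorylated ATF2, p38 and HSP27, with tubulin as the loading control.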

[24] = target: Mitogen-activated protein kinase 13 (Homo sapiens) (UniProt O15264); experiment: Inhibition of human SAPK4 assessed as remaining activity at 0.8 uM after 40 mins by scintillation counting
[25] = target: Tyrosine-protein kinase JAK2 (Homo sapiens) (UniProt O60674); experiment: Inhibition of human JAK2 assessed as remaining activity at 0.8 uM after 40 mins by scintillation counting
[26] = target: Tyrosine-protein kinase Lyn (Homo sapiens) (UniProt P07948); experiment: Inhibition of human Lyn assessed as remaining activity at 0.8 uM after 40 mins by scintillation counting
Sequence of Tyrosine-protein kinase Lyn (Homo sapiens) (P07948 2-512 limits assumed): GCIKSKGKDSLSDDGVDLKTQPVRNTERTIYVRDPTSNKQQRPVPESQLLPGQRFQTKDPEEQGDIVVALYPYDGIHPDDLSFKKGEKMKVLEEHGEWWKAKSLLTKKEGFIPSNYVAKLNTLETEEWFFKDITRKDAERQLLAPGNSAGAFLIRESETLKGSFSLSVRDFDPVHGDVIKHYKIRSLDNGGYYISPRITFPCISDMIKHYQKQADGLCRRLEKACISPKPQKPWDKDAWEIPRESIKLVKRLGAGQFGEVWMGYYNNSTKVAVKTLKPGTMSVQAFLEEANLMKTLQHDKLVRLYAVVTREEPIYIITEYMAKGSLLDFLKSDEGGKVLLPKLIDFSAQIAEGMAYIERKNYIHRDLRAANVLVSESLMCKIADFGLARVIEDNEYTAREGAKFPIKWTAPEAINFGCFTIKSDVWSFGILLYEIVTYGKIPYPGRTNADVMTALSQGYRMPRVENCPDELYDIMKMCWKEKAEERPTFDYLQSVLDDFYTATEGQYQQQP

[27] = target: Mitogen-activated protein kinase 11 (Homo sapiens) (UniProt Q15759); experiment: Inhibition of human SAPK2b assessed as remaining activity at 0.8 uM after 40 mins by scintillation counting
[28] = target: Serine/threonine-protein kinase Chk1 (Homo sapiens) (UniProt O14757); experiment: Inhibition of human CHK1 assessed as remaining activity at 0.8 uM after 40 mins by scintillation counting
[29] = target: Eukaryotic elongation factor 2 kinase (Homo sapiens) (UniProt O00418); experiment: Inhibition of human eEF-2K assessed as remaining activity at 0.8 uM after 40 mins by scintillation counting
[30] = target: Protein kinase C theta type (Homo sapiens) (UniProt Q04759); experiment: Inhibition of human PKCtheta assessed as remaining activity at 0.8 uM after 40 mins by scintillation counting
[31] = target: Serine/threonine-protein kinase Nek2 (Homo sapiens) (UniProt P51955); experiment: Inhibition of human NEK2 assessed as remaining activity at 0.8 uM after 40 mins by scintillation counting
Sequence of Serine/threonine-protein kinase Nek2 (Homo sapiens) (P51955 whole entry): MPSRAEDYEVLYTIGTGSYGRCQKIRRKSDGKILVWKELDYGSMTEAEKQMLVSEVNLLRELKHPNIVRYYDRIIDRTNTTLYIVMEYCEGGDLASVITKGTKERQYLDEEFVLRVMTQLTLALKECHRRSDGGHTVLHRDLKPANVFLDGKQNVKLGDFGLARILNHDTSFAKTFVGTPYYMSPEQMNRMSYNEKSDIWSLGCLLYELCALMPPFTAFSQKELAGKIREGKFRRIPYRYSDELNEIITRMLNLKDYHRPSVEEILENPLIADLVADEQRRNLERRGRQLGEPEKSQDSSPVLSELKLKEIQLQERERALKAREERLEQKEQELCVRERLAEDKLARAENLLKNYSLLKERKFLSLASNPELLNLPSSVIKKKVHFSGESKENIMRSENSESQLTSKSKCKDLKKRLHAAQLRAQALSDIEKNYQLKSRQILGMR

[32] = target: Serine/threonine-protein kinase 10 (Homo sapiens) (UniProt O94804); experiment: Inhibition of human LOK assessed as remaining activity at 0.8 uM after 40 mins by scintillation counting
[33] = target: ALK tyrosine kinase receptor (Homo sapiens) (UniProt Q9UM73); experiment: Inhibition of human ALK assessed as remaining activity at 0.8 uM after 40 mins by scintillation counting
Sequence of ALK tyrosine kinase receptor (Homo sapiens) (Q9UM73 19-1620 limits assumed): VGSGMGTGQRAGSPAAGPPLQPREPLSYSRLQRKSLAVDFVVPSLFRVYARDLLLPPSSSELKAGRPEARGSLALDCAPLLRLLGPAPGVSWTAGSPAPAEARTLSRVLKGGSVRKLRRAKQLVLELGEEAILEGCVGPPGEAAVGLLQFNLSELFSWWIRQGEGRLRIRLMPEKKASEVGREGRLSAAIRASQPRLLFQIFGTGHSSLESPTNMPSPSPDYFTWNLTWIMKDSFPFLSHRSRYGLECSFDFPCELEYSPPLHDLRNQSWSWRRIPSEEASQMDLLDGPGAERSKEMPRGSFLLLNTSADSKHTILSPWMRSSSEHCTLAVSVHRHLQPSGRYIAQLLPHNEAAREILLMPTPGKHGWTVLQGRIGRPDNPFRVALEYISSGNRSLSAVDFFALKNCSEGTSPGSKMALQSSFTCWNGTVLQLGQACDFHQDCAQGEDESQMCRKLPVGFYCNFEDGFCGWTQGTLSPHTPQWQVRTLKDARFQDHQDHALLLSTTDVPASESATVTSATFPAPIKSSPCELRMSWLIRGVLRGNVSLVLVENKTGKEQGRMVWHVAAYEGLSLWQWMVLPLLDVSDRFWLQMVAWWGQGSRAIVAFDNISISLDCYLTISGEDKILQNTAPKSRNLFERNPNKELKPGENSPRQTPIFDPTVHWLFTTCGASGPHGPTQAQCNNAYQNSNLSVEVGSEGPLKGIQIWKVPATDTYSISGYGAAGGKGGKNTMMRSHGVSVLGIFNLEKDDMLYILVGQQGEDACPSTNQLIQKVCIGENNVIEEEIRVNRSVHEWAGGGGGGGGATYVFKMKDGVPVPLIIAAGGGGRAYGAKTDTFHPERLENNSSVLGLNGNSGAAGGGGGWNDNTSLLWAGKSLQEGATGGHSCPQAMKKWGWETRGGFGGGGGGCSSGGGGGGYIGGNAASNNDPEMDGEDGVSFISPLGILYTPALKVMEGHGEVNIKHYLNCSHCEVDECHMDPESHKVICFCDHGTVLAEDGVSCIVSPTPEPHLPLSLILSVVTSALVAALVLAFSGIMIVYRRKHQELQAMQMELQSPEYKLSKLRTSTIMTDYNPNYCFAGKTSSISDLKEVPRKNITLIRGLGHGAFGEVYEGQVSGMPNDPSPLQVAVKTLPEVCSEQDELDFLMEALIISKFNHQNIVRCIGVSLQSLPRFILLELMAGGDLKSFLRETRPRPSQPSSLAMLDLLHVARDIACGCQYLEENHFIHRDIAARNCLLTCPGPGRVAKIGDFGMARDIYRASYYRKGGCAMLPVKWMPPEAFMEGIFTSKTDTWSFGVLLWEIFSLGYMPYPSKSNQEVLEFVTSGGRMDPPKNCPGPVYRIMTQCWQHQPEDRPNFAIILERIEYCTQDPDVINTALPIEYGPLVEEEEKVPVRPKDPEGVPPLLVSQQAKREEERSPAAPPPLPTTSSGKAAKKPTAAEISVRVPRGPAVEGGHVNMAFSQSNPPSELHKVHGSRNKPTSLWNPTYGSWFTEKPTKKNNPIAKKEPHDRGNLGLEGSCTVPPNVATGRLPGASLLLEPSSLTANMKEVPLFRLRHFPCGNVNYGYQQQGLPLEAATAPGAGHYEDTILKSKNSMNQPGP

O=c1c(-c2ccc(F)cc2)c(-c2ccnc(NC3CCCCC3)c2)oc2ccccc12 gave an Activity [1] of 101%, an IC50 [2] of 34 nM and an Activity [3] of -1%. For the same molecule, the Activity [4] was 104%, the Activity [5] was 95% and the Activity [6] was 104%. The Activity [7] was 99%, the Activity [8] was 106% and the Activity [9] was 71%. For the same molecule, the Activity [10] was 102%, the inhibition [11] was “inactive” and the Activity [12] was 103%. For the same molecule, the Activity [13] was 91%, the Activity [14] was 95% and the Activity [15] was 83%. The Activity [16] was 98%, the Activity [17] was 66% and the Activity [18] was 104%. For the same molecule, the Activity [19] was 97%, the Activity [20] was 116% and the Activity [21] was 104%. For the same molecule, the Activity [22] was 100%, the Imax [23] was “Active” and the Activity [24] was 112%. It also gave an Activity [25] of 102%, an Activity [26] of 98% and an Activity [27] of 9%. It also gave an Activity [28] of 104%, an Activity [29] of 101% and an Activity [30] of 102%. For the same molecule, the Activity [31] was 98%, the Activity [32] was 94% and the Activity [33] was 91%.

CC(C)Nc1cc(-c2oc3ccccc3c(=O)c2-c2ccc(F)cc2)ccn1 was tested, and the Activity [1] was 100%, the IC50 [2] was 17 nM and the Activity [3] was -3%. For the same molecule, the Activity [4] was 99%, the Activity [5] was 89% and the Activity [6] was 104%. It also gave an Activity [7] of 104%, an Activity [8] of 94% and an Activity [9] of 58%. The Activity [10] was 104%, the Activity [12] was 97% and the Activity [13] was 98%. The Activity [14] was 91%, the Activity [15] was 73% and the Activity [16] was 97%. For the same molecule, the Activity [17] was 72%, the Activity [18] was 103% and the Activity [19] was 94%. For the same molecule, the Activity [20] was 109%, the Activity [21] was 105% and the Activity [22] was 106%. For the same molecule, the Activity [24] was 104%, the Activity [25] was 109% and the Activity [26] was 101%. It also gave an Activity [27] of -3%, an Activity [28] of 98% and an Activity [29] of 100%. The Activity [30] was 95%, the Activity [31] was 98% and the Activity [32] was 102%. It also gave an Activity [33] of 88%.
